Screens as filed in PubChem.
A selection: hits, their analogues and other compounds. The true share with any hit is near 1.7%.
Vif inh = HIV Vif inhibition. HEK293T cells, Vif self-association by quenched fluorescence, imaging, 24 h. inhibition, % at 7.49 µM. actives 0.35% (n = 340,000); in the data active means inhibition above about 50%, passing the limit was not always enough; inconclusive means no clear call, values can overlap the other calls; inactive means below about 31%
V-ATPase pH = regulators of yeast V-ATPase proton transport; response, % at 10 µM; S. cerevisiae, pHLuorin cytosolic pH fluorescence; actives 0.37% (n = 350,000); in the data active means response mostly above about 7.3%, no sharp cut-off; inactive means mostly below about 5.4%; further: actives read high
CaV13 ICDI inh = Primary screen for inhibitors of IQ motif and Ca2+-dependent inactivation inhibitor domain binding in CACNA1D, Förster resonance energy transfer in living cells, …; AID 743397; inhibition, % at 12.3 µM; HEK cells, CFP/YFP FRET ICDI-IQ, plate reader, 10 min; percent FRET-ratio fall versus neutral wells; actives 0.098% (n = 340,000);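 active means mean replicate inhibition of at least 30% and at least 1% of replicates passing that level; inconclusive means only one of the two criteria is met; inactive means neither criterion is met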
SR-BI HDL uptake = blocks mouse SR-BI lipid uptake from DiI-HDL | Q61009 | ldlA[mSR-BI] CHO cells, DiI-HDL uptake fluorescence, 3 h | inhibition, % at 12.5 µM | actives 0.96% (n = 320,000) | AID 488896;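 active means mean replicate inhibition of at least 70% and a set share of replicates each scoring 70 or more; inconclusive means meets just one of the two criteria; inactive means fails both criteria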
Target sequence (Q61009 whole entry, looked up): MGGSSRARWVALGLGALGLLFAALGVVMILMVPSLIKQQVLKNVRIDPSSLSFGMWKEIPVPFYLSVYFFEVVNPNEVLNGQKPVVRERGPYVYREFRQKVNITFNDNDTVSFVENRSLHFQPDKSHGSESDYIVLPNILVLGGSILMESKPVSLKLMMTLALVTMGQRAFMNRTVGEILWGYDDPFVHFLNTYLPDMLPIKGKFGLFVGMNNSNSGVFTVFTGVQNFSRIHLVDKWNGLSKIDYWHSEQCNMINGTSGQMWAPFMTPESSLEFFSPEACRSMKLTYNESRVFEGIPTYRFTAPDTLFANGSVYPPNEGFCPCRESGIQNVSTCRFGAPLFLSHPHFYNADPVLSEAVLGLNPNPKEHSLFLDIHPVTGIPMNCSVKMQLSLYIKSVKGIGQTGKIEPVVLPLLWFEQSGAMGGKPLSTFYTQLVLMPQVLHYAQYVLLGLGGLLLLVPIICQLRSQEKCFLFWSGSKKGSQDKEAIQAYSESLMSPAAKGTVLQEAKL
NTR1 ag = activates human neurotensin receptor 1 | NTR1-U2OS beta-arrestin-GFP spot imaging, agonist mode | activation, % at 20 µM | actives 0.17% (n = 330,000) | AID 493036;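 active means activation at or above 40% of the spot to cytoplasm intensity ratio, with at least 20 cells analyzed; inconclusive means wells under 20 cells, flagged as cytotoxic or low count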
SR-BI uptake up = enhances SR-BI lipid uptake from DiI-HDL; AID 504775; CHO ldlA[mSR-BI] cells, DiI-HDL uptake fluorescence, 3 h; 100 = double the neutral-control signal; activation, % at 12.5 µM; actives 0.096% (n = 320,000);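 active means mean replicate activation of at least 60% and every replicate at or above 60%; inconclusive means mean or all-replicate condition met, but not both; inactive means mean below 60% and not all replicates reaching 60%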
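Test system: SR-BI-overexpressing, LDLR-lacking CHO cells. Measured by: DiI fluorescence, bottom read. Medium: Ham's F12 with 0.5% BSA, HEPES 25 mM, pH 7.4. Timing: 3 h uptake period with compound, 37 °C.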
V-ATPase pH SP = yeast V-ATPase proton transport regulation; actives 2% (n = 980); response, % at 10 µM; AID 602197; shares compounds with V-ATPase pH; S. cerevisiae pHLuorin cytosolic pH; in the data active means response above about 24%
Each line names hits and unclear results; the compound was inactive in the other large screens (follow-up assays come after a bar, where shown).

COc1ccc(C)c2sc(NC(=O)c3cccc(N4C(=O)CCC4=O)c3)nc12	none
CCCCCOC(=O)C1=C(C)NC(=O)NC1c1ccc(N(C)C)cc1 (stereo not given)	none
CCOC(=S)SCC(=O)N1CCc2cc(OC)c(OC)cc2C1C1C(=O)CC(C)(C)CC1=O (stereo not given)	V-ATPase pH 20 | V-ATPase pH SP inactive
O=C(c1cc(Cl)nc2ccccc12)N1CCN(S(=O)(=O)c2ccccc2[N+](=O)[O-])CC1	V-ATPase pH 14 (no result: CaV13 ICDI inh) | V-ATPase pH SP inactive
C[C@H](CO)N1C[C@H](C)[C@@H](CN(C)Cc2cccc3c2OCCCO3)OCc2cnnn2CCCC1=O	V-ATPase pH 9.4 (no result: Vif inh, SR-BI HDL uptake, NTR1 ag, SR-BI uptake up) | V-ATPase pH SP inactive
C=CCNC(=O)c1nn2cccnc2c1Cl	V-ATPase pH 11 (no result: Vif inh) | V-ATPase pH SP inactive
COCCCn1c(C(=O)NCCN2CCOCC2)cc2c(=O)n3cccc(C)c3nc21	V-ATPase pH 8.2 | V-ATPase pH SP inactive
Cn1cc(Cl)cc(C(=O)Nc2ccccc2)c1=O	none (no result: SR-BI HDL uptake, SR-BI uptake up)
NC(=S)NC1CC2CC1C1C=CCC21 (stereo not given)	none
COC(=O)c1cn(NC(=O)Cc2ccccc2Br)c(=O)c2ccccc12	V-ATPase pH 9.1 | V-ATPase pH SP inactive
COc1ccccc1OCc1ccc(C(=O)N(C)C)o1	none
CCN(CC)c1ccc(S(=O)(=O)N2CCCCC2)cc1NC(=O)CSCc1c(C)noc1C	V-ATPase pH 10 (no result: NTR1 ag) | V-ATPase pH SP inactive
COc1cc2c(=O)c(-c3ccc(O)cc3)coc2cc1OC1OC(CO)C(O)C(O)C1O (stereo not given)	V-ATPase pH 9.6 | V-ATPase pH SP inactive
CCCCCOC(=O)C1=C(C)NC(=O)NC1c1ccccc1 (stereo not given)	V-ATPase pH 12 | V-ATPase pH SP inactive
CCOC(=O)C1=NN(C(=O)c2ccccc2)C(O)(c2ccc(C)cc2)C1 (stereo not given)	none
CCOC(=O)C1=C(C(=O)OCC)C2N(Cc3ccc(C#N)cc3)c3ccccc3[C@@]23C[C@@H](C(=O)OC)N(S(=O)(=O)c2cccs2)C3=N1 (stereo not given in full)	none (no result: Vif inh, V-ATPase pH, SR-BI HDL uptake, NTR1 ag, SR-BI uptake up)
Cc1ccc(NC(N)=S)cc1C	none
COc1cccc(C(=O)N[C@H](C(=O)N2CCC[C@H]2C(=O)NCc2ccccc2)C(C)C)c1	none (no result: Vif inh, V-ATPase pH, SR-BI HDL uptake, NTR1 ag, SR-BI uptake up)
O=C(NC(=S)Nc1cccc(S(=O)(=O)NC2=NCCC2)c1)c1cc(-c2ccco2)nc2ccccc12	V-ATPase pH 13 | V-ATPase pH SP inactive
O=C1C/C(=C\c2c(F)cccc2Cl)N2CCC1CC2	none
Cc1cc(C)c(NC(=O)CSc2ccc(-c3ccccn3)nn2)c(C)c1	V-ATPase pH 11 (no result: CaV13 ICDI inh, SR-BI uptake up) | V-ATPase pH SP inactive
O=S1(=O)C=C(Sc2nnc(-c3ccccc3)o2)c2ccccc21	V-ATPase pH 17 (no result: CaV13 ICDI inh) | V-ATPase pH SP 26
CCN(CC)c1ccc(C=Nc2cccc(S(=O)(=O)N3CCOCC3)c2)c(O)c1	none
Cc1cc(C)nc(SC2=CS(=O)(=O)c3ccccc32)n1	none | V-ATPase pH SP inactive
CCOC(=O)Cc1csc(NC(=O)COc2ccc(N(C)S(=O)(=O)c3ccc(C)cc3)cc2)n1	SR-BI HDL uptake inconclusive (no result: Vif inh)
O=C(Nc1cc(Cl)ccc1Cl)c1ccc(-c2ccccc2)cc1	none
O=C1C2CCCCN2C(=O)N1CCN1CCN(c2cccc(Cl)c2)CC1 (stereo not given)	V-ATPase pH 6.3, CaV13 ICDI inh inconclusive (no result: NTR1 ag) | V-ATPase pH SP inactive
CC(C)=CCC[C@H](C)C[C@@H]1Cc2[nH]c(=S)[nH]c(=O)c2[C@@H](c2ccc(F)cc2)O1	none (no result: Vif inh, V-ATPase pH, SR-BI HDL uptake, NTR1 ag, SR-BI uptake up)
CCCc1cc(-c2[nH]ncc2-c2ccc(C(=O)OCC)o2)c(O)cc1O	SR-BI HDL uptake inconclusive (no result: CaV13 ICDI inh)
CCOc1ccc(-n2c(SCC(=O)NCc3ccco3)nc3c([nH]c4ccccc43)c2=O)cc1	V-ATPase pH 10.0 | V-ATPase pH SP inactive
CCOC(=O)c1sc(NC(=O)c2ccccc2)cc1C	none
Cc1onc(-c2ccccc2)c1C(=O)N=C(N)c1ccc(C(F)(F)F)cc1	none
CCOc1cc(C(=O)Nc2ccccc2N2CCOCC2)ccc1OCC(=O)N1CCCCC1	none
Cc1cccc2nc(-c3cccnc3)c(NCCC(C)C)n12	V-ATPase pH 12 | V-ATPase pH SP inactive
CCCCc1cc(=O)oc2cc(OCC(=O)N3CCOCC3)ccc12	none
O=S1(=O)N[C@H](Cc2ccccc2)COc2cccc(N3CCC[C@@H]3CO)c21	none (no result: Vif inh, V-ATPase pH, SR-BI HDL uptake, NTR1 ag, SR-BI uptake up)
O=C1C=C(c2ccc(C(=O)O)cc2)C[C@@H](c2ccc(F)cc2)C1	V-ATPase pH 9.7 (no result: Vif inh) | V-ATPase pH SP inactive
CC1CN2C(c3ccc([N+](=O)[O-])cc3)=CSC2=N1 (stereo not given)	none
CC(C)(C)NC(=O)c1cc2c(ccc3ccccc32)oc1=O	V-ATPase pH 8.9 | V-ATPase pH SP inactive
C[C@H](O)[C@@H]1C(=O)N2CCc3c([nH]c4cccc(-c5ccccc5)c34)[C@@H]2C[C@@H]1N(C)C(=O)c1ccccc1	none (no result: Vif inh, V-ATPase pH, SR-BI HDL uptake, NTR1 ag, SR-BI uptake up)
COc1ccc(/C(C)=N/NC(=S)NCCc2ccccc2)c(O)c1	none (no result: SR-BI HDL uptake, SR-BI uptake up)
O=C(Oc1ccccc1Cl)c1ccccc1	V-ATPase pH 13 (no result: NTR1 ag) | V-ATPase pH SP inactive
CN1CCN(c2nc3c(c(=O)n(C)c(=O)n3C)n2Cc2ccc(Cl)cc2)CC1	V-ATPase pH 8.0 | V-ATPase pH SP inactive
Cc1ccc(C(=O)Nc2ncc(C)s2)o1	V-ATPase pH 8.8 | V-ATPase pH SP inactive
CCN1C(=O)[C@H]2[C@@H](c3ccc(-c4ccc(F)cc4)cc3)N3CCCC[C@@]3(C(=O)OC)[C@H]2C1=O	none
CC(=O)NCC(=O)OCC(=O)c1ccc(Cl)cc1	none
COc1cc(CNn2cn[nH]c2=S)ccc1OCC(=O)NC(C)(C)C	V-ATPase pH 8.9 | V-ATPase pH SP inactive
COc1cc(OC)cc(-c2sc3ccc(OC)cc3c2C#CC(C)(C)O)c1	none
CN1CCN(c2nc3c(c(=O)[nH]c(=O)n3C)n2Cc2ccc(Cl)cc2)CC1	none
COc1ccccc1CNC(=O)c1oc2ccc(S(=O)(=O)N3CCCC3)cc2c1C	V-ATPase pH 7.2 (no result: CaV13 ICDI inh, SR-BI HDL uptake, SR-BI uptake up) | V-ATPase pH SP inactive
Cc1c(C)n2c3c(cccc13)CC2	V-ATPase pH 6.0 | V-ATPase pH SP inactive
COc1ccc(CCCC(=O)N/N=C\c2cccs2)cc1	V-ATPase pH 8.6 | V-ATPase pH SP inactive
Nc1ccc(O)c2c1C(=O)c1ccccc1C2=O	none (no result: CaV13 ICDI inh)
O=C(O)CCc1ccc(-c2ccc(Br)cc2)n1-c1ccc(O)cc1	V-ATPase pH 12 | V-ATPase pH SP inactive
Cc1cc(C)c(S(=O)(=O)N2CCCC2)c(C)c1	none
Cc1nn(S(=O)(=O)c2ccc(F)cc2)c(C)c1S(=O)(=O)N1CCCCC1	none
CCc1cccc(NS(=O)(=O)c2c(C)[nH]c(=O)[nH]c2=O)c1	none
c1cnc(N2CCSCC2)nc1	V-ATPase pH 10 (no result: CaV13 ICDI inh) | V-ATPase pH SP inactive
COc1cccc(NC(=O)N(C)C[C@H]2OCc3ccccc3-c3c(n(C)c4ccccc34)C(=O)N([C@H](C)CO)C[C@H]2C)c1	none (no result: Vif inh, V-ATPase pH, SR-BI HDL uptake, NTR1 ag, SR-BI uptake up)
Cc1ccc(Nc2nc3ccccc3c(=O)[nH]2)cc1C	V-ATPase pH 11 | V-ATPase pH SP inactive
